Reference: ChEMBL document CHEMBL1135661, “Design of noncovalent inhibitors of human cathepsin L. From the 96-residue proregion to optimized tripeptides” (J Med Chem, 2002)
Peptide text beside a SMILES is read from it. * marks the point of attachment. Phenylacetyl(4-Ph) = O=C(Cc1ccc(-c2ccccc2)cc1)*

Experiments:
[1] = biological target: Procathepsin L (Homo sapiens, UniProt P07711); experiment: Inhibitory activity against human Cathepsin L
[2] = biological target: Cathepsin B (Homo sapiens, UniProt P07858); experiment: Specificity of Cathepsin B inhibition by the compound
How it was run: (§1)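 Recombinant human cathepsins B and K were expressed in Pichia pastoris and stored inhibited with MMTS or HgCl2 (B at 4 °C, K at −80 °C). Both were reactivated with 2 mM DTT and E-64 titrated. Cbz-Phe-Arg-MCA was kept well below KM, at 25 °C, pH 6.0 (50 mM phosphate, 5 mM EDTA, 0.2 M NaCl, 3% DMSO). Read-out was fluorescence at 380/440 nm. Ki came from 1/vs vs [I] plots or slow-binding analysis.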

[3] = biological target: T1, Cathepsin K (Homo sapiens, UniProt P43235); experiment: Specificity of Cathepsin K inhibition by the compound; how it was run: as §1
T1 sequence (P43235 whole entry): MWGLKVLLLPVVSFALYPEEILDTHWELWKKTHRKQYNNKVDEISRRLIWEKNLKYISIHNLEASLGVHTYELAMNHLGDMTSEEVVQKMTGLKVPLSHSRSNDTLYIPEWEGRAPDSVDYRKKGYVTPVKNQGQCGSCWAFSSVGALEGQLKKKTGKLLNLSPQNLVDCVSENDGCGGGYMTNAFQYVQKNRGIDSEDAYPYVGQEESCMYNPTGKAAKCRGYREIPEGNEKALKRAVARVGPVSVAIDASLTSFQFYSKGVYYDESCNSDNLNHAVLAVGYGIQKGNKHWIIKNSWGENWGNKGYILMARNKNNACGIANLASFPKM

Procathepsin L, sequence (P07711 whole entry): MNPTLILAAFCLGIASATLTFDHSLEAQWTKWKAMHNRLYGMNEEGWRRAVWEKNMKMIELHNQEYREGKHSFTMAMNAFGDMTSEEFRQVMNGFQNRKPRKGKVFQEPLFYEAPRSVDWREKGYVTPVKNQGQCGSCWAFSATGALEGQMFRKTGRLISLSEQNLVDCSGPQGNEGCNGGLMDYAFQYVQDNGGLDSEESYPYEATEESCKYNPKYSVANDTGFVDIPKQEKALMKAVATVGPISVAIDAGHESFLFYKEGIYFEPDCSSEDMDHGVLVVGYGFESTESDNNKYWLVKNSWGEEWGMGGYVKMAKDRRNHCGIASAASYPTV

| Ki [1] [nM] | Ki [2] [nM] | Ki [3] [nM] | SMILES |
| --- | --- | --- | --- |
| > 100000 | – | – | CSCC[C@H](NC(C)=O)C(=O)N[C@@H](CC(N)=O)C(=O)NCC(=O)N[C@@H](Cc1ccccc1)C(=O)N[C@@H](CCC(N)=O)C(N)=O (Ac-MNGFQ-NH2) |
| 160 | – | – | N=C(N)NCCC[C@H](NC(=O)[C@H](CS)NC(=O)Cc1ccc(-c2ccccc2)cc1)C(=O)N[C@@H](Cc1ccc2ccccc2c1)C(=O)NCCc1ccccc1 |
| 270 | – | – | CSC[C@@H](NC(=O)Cc1ccc(-c2ccccc2)cc1)C(=O)N[C@@H](CCCN=C(N)N)C(=O)N[C@@H](CC(C)C)C(=O)NCCc1ccccc1 |
| 270 | – | – | N=C(N)NCCC[C@H](NC(=O)[C@H](CS)NC(=O)Cc1ccc(-c2ccccc2)cc1)C(=O)N[C@@H](Cc1ccc(-c2ccccc2)cc1)C(=O)NCCc1ccccc1 |
| 67 | 560 | 1000 | N=C(N)NCCC[C@H](NC(=O)[C@H](CS)NC(=O)Cc1ccc(-c2ccccc2)cc1)C(=O)N[C@@H](Cc1c[nH]c2ccccc12)C(=O)NCCc1ccccc1 |
| 3900 | – | – | N=C(N)NCCC[C@H](NC(=O)[C@H](CCCN=C(N)N)NC(=O)[C@H](CS)NC(=O)Cc1ccc(-c2ccccc2)cc1)C(=O)NCCc1ccccc1 |

Further lines, the compound ahead of its results:

| SMILES | Ki [1] [nM] | Ki [2] [nM] | Ki [3] [nM] |
| --- | --- | --- | --- |
| N=C(N)NCCC[C@H](NC(=O)[C@H](CS)NC(=O)Cc1ccc(-c2ccccc2)cc1)C(=O)N[C@@H](CC1CCCCC1)C(=O)NCCc1ccccc1 | 160 | – | – |
| NC(=O)C[C@H](NC(=O)Cc1ccc(-c2ccccc2)cc1)C(=O)N[C@H](CCCN=C(N)N)C(=O)N[C@@H](Cc1ccccc1)C(=O)NC(Cc1ccccc1)C(N)=O (some centres not stated) | 38000 | – | – |
| N=C(N)NCCC[C@@H](NC(=O)[C@H](CO)NC(=O)Cc1ccc(-c2ccccc2)cc1)C(=O)N[C@@H](Cc1ccccc1)C(=O)N[C@@H](Cc1ccccc1)C(N)=O | 74000 | – | – |
| CSC[C@H](NC(=O)Cc1ccc(-c2ccccc2)cc1)C(=O)NCC(=O)N[C@@H](Cc1ccccc1)C(=O)N[C@@H](Cc1ccccc1)C(N)=O ({Phenylacetyl(4-Ph)}-C(Me)GFF-NH2) | 930 | – | – |
| CC[C@H](NC(=O)[C@H](CCCN=C(N)N)NC(=O)[C@H](CS)NC(=O)Cc1ccc(-c2ccccc2)cc1)C(=O)NCCc1ccccc1 | 210 | – | – |
| N=C(N)NCCC[C@H](NC(=O)[C@H](CS)NC(=O)Cc1ccc(-c2ccccc2)cc1)C(=O)N[C@@H](Cc1ccc(O)cc1)C(=O)NCCc1ccccc1 | – | 15000 | 2900 |
| N=C(N)NCCC[C@@H](NC(=O)[C@H](CS)NC(=O)Cc1ccc(-c2ccccc2)cc1)C(=O)N[C@@H](Cc1ccccc1)C(=O)N[C@@H](Cc1ccccc1)C(N)=O (stereo in doubt; 4) | 170 | – | – |
| CSCC[C@H](NC(=O)[C@H](CCCN=C(N)N)NC(=O)[C@@H](CSC)NC(=O)Cc1ccc(-c2ccccc2)cc1)C(=O)NCCc1ccccc1 | 240 | – | – |
